The values below come from ChEMBL document CHEMBL5223159, “Structural and Functional Characterization of Indane-Core CD4-Mimetic Compounds Substituted with Heterocyclic Amines” (ACS Med Chem Lett, 2023).

The structures appear in SMILES notation. Active and inactive are the calls of the source. No cut-off for these calls is given here.

Common to all, as to type: functional, organism-based
The subject of test [1] is Human immunodeficiency virus 1. Briefly: Antiviral activity against HIV-1 JRFL infected in HEK293T cells coexpressing firefly luciferase gene incubated for 1 hr. To be noted: Human immunodeficiency virus 1, JRFL, HEK-293T.
Test [2] relates to Human immunodeficiency virus 1. Put plainly: Antiviral activity against HIV-1 CH58TF infected in primary CD4 T cells isolated from PBMC assessed as antibody dependent cellular toxicity (ADCC) at 50 uM by cell surface staining based assay. The gist of the method: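 Primary CD4 T cells from PBMC infected with HIV-1 CH58TF for 48 h, then surface-stained with 1:1000 HIV+ plasma (n = 3) plus 50 μM compound or DMSO vehicle. Bound IgG detected with Alexa Fluor 647 anti-human IgG secondary by flow cytometry. Mean ± SEM.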

The subject of test [3] is Human immunodeficiency virus 1. Briefly: Antiviral activity against HIV-1 CH58TF infected in primary CD4 T cells isolated from PBMC assessed as antibody dependent cellular toxicity (ADCC) by measuring killing of p24+ infected cells at 50 uM FACS-based ADCC assay. The following applies: T cell. The method, boiled down:
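CH58TF-infected (48 h) primary CD4 T cells from PBMC served as targets in a FACS-based ADCC assay. Plasma from 3 HIV-1-infected individuals at 1:1000, with 50 μM compound or DMSO vehicle. Read-out is killing of p24+ infected cells. Mean ± SEM.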

In test [4] the test system is Human immunodeficiency virus 1. Put plainly: Antiviral activity against HIV-1 JRFL infected in primary CD4 T cells isolated from PBMC assessed as antibody dependent cellular toxicity (ADCC) at 50 uM by cell surface staining based assay.
In test [5] the test system is Human immunodeficiency virus 1. Briefly: Antiviral activity against HIV-1 JRFL assessed as inhibition of viral growth. To be noted: Human immunodeficiency virus 1, JRFL. The method, boiled down: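 IC50 against JRFL measured in triplicate. Where more than one triplicate experiment was run, the value is the mean IC50 with SEM and N triplicates.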
In test [6] the test system is Amphotropic murine leukemia virus. Briefly: Antiviral activity against A-MLV infected in HEK293T cells coexpressing firefly luciferase gene incubated for 1 hr. The following applies: HEK-293T.
Test [7] shares this test system. Briefly: Antiviral activity against A-MLV assessed as inhibition of viral growth. The gist of the method:
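Control virus pseudotyped with amphotropic MLV Env, tested at concentrations up to 100 μM.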

The term IC50 denotes the concentration that inhibits the measured activity by half. `N=C(N)NC[C@H]1Cc2cc(CN3CCC[C@@H]3C(=O)O)ccc2[C@@H]1NC(=O)C(=O)Nc1ccc(Cl)c(F)c1`: half-maximal inhibition in test [1] (IC50) was put at 32.4 µM.
As for `N=C(N)NC[C@H]1Cc2cc(CN3CC[C@@H](O)C3)ccc2[C@@H]1NC(=O)C(=O)Nc1ccc(Cl)c(F)c1`, the outcome in test [2] and in test [3] was Active. In test [1], this compound gave an IC50 of 10.2 µM.
For `N=C(N)NC[C@H]1Cc2cc(CN3CCC[C@H]3C(N)=O)ccc2[C@@H]1NC(=O)C(=O)Nc1ccc(Cl)c(F)c1`, the outcome in test [2] and in test [3] was Active. In test [1], this compound returned an IC50 of 12 µM.
Turning to `COC(=O)[C@@H]1C[C@@H](O)CN1Cc1ccc2c(c1)C[C@H](CNC(=N)N)[C@H]2NC(=O)C(=O)Nc1ccc(Cl)c(F)c1`, in test [2], the result was Active. For the same compound, the result in test [3] and in test [4] was inactive. Further, in test [1], the IC50 is 6.4 µM.
Take `N=C(N)NC[C@H]1Cc2ccccc2[C@@H]1NC(=O)C(=O)Nc1ccc(Cl)c(F)c1`: the IC50 in test [5] stood at 66.8 µM.
On to `N=C(N)NC[C@H]1Cc2cc(CN3CCC[C@@H]3CO)ccc2[C@@H]1NC(=O)C(=O)Nc1ccc(Cl)c(F)c1`, for which the result in test [2] and in test [3] was Active. In test [1], this compound showed a half-maximal inhibitory concentration (IC50) of 11.1 µM.
With `N=C(N)NC[C@H]1Cc2cc(CN3CCNCC3)ccc2[C@@H]1NC(=O)C(=O)Nc1ccc(Cl)c(F)c1`, the outcome in test [2] and in test [3] was Active. Further, the IC50 in test [1] is 4 µM; in test [6], more than 100 µM.
For the compound `N=C(N)NC[C@H]1Cc2cc(CN3CCC(C(N)=O)CC3)ccc2[C@@H]1NC(=O)C(=O)Nc1ccc(Cl)c(F)c1`, 33 µM corresponded to half-maximal inhibition in test [1] (IC50).
In test [1], `N=C(N)NC[C@H]1Cc2cc(CN3CC[C@@H](N)C3)ccc2[C@@H]1NC(=O)C(=O)Nc1ccc(Cl)c(F)c1` had an IC50 of 14 µM.
Turning to `N=C(N)NC[C@H]1Cc2cc(CN[C@H]3CNC[C@@H]3O)ccc2[C@@H]1NC(=O)C(=O)Nc1ccc(Cl)c(F)c1`, the result in test [2] and in test [3] was Active. In addition, the midpoint of inhibition in test [1], the IC50, lay at 7.5 µM.
Turning to `CNCc1ccc2c(c1)C[C@H](CNC(=N)N)[C@H]2NC(=O)C(=O)Nc1ccc(Cl)c(F)c1`, the IC50 is more than 100 µM in test [7] and 9.6 µM in test [5].
For the compound `N=C(N)NC[C@H]1Cc2cc(CN3CCC[C@H]3CO)ccc2[C@@H]1NC(=O)C(=O)Nc1ccc(Cl)c(F)c1`, the result in test [2] and in test [3] was Active. This compound also displayed an IC50 in test [1] of 13.5 µM.
As to `N=C(N)NC[C@H]1Cc2cc(CN3CCCCC3)ccc2[C@@H]1NC(=O)C(=O)Nc1ccc(Cl)c(F)c1`, the IC50 in test [1] is 5.5 µM; in test [6] it was more than 100 µM.
On to `N=C(N)NC[C@H]1Cc2cc(CN3CCC[C@H](C(=O)O)C3)ccc2[C@@H]1NC(=O)C(=O)Nc1ccc(Cl)c(F)c1`, for which, in test [1], the IC50 is 60 µM.
For the compound `N=C(N)NC[C@H]1Cc2cc(CN3CCCC3)ccc2[C@@H]1NC(=O)C(=O)Nc1ccc(Cl)c(F)c1`, the outcome in test [2] and in test [3] was Active. Further, the IC50 in test [1] was 4 µM; in test [6] it was more than 100 µM.
In test [1], `N=C(N)NC[C@H]1Cc2cc(CN3CCC[C@H]3C(=O)O)ccc2[C@@H]1NC(=O)C(=O)Nc1ccc(Cl)c(F)c1` displayed a half-inhibitory concentration (IC50) of 45.1 µM.
Same read-out and setting: in the case of `N#CC1CCN(Cc2ccc3c(c2)C[C@H](CNC(=N)N)[C@H]3NC(=O)C(=O)Nc2ccc(Cl)c(F)c2)CC1` it was 60.7 µM; in that of `N=C(N)NC[C@H]1Cc2cc(CN3CCN(c4ccc(F)cc4F)CC3)ccc2[C@@H]1NC(=O)C(=O)Nc1ccc(Cl)c(F)c1`, 50 µM.
For the compound `N=C(N)NC[C@H]1Cc2cc(CN3CC[C@H](O)C3)ccc2[C@@H]1NC(=O)C(=O)Nc1ccc(Cl)c(F)c1`, the outcome in test [2] and in test [3] was Active. This compound also came in with an IC50 in test [1] of 9.2 µM.
In test [1], `N=C(N)NC[C@H]1Cc2cc(CN3CC[C@H](N)C3)ccc2[C@@H]1NC(=O)C(=O)Nc1ccc(Cl)c(F)c1` yielded an IC50 of 10.1 µM.
